# Data: ChEMBL document CHEMBL1914320, “C4-alkylthiols with activity against Moraxella catarrhalis and Mycobacterium tuberculosis” (Bioorg Med Chem, 2011)
# Calls of active or inactive are those of the source. The rule behind the calls is not given here.
# How the values were obtained:
# [1] = test system: Moraxella catarrhalis; assay: Antibacterial activity against beta-lactamase producing Moraxella catarrhalis isolate 1 at 10 ug/disc after overnight incubation by disc diffusion assay; type: functional
# Outline: (§1)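 Isolates were held at −80 °C. Five colonies were suspended in Mueller-Hinton broth to a 0.5 McFarland density and swabbed onto MH agar. Discs carried 10 μg compound, applied in methanol and dried at room temperature. Plates were incubated overnight at 37 °C, and the zone of inhibition was measured in mm from the disc edge. Controls were methanol-only and penicillin discs. Run blinded, in triplicate.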
# [2] = test system: Moraxella catarrhalis; assay: Antibacterial activity against beta-lactamase producing Moraxella catarrhalis isolate 2 at 10 ug/disc after overnight incubation by disc diffusion assay; type: functional; conditions: for zone of inhibition at 10 µg/disc: read-out: IZ; outline: as §1
# [3] = test system: Moraxella catarrhalis; assay: Antibacterial activity against beta-lactamase producing Moraxella catarrhalis isolate 3 at 10 ug/disc after overnight incubation by disc diffusion assay; type: functional; outline: as §1
# [4] = test system: Moraxella catarrhalis; assay: Antibacterial activity against beta-lactamase producing Moraxella catarrhalis isolate 4 at 10 ug/disc after overnight incubation by disc diffusion assay; type: functional; conditions: read-out: IZ; outline: as §1
# [5] = test system: Moraxella catarrhalis; assay: Antibacterial activity against beta-lactamase producing Moraxella catarrhalis isolate 5 at 10 ug/disc after overnight incubation by disc diffusion assay; type: functional; conditions: for zone of inhibition at 10 µg/disc: read-out: IZ; outline: as §1
# [6] = test system: Moraxella catarrhalis; assay: Antibacterial activity against beta-lactamase producing Moraxella catarrhalis isolate 1 at 10 ug/disc after overnight incubation by disc diffusion assay in presence of 1 mol equiv of glutathione; type: functional; conditions: for zone of inhibition at 10 µg/disc: read-out: IZ
# [7] = test system: Moraxella catarrhalis; assay: Antibacterial activity against beta-lactamase producing Moraxella catarrhalis isolate 2 at 10 ug/disc after overnight incubation by disc diffusion assay in presence of 1 mol equiv of glutathione; type: functional; conditions: for zone of inhibition at 10 µg/disc: read-out: IZ
# [8] = test system: Moraxella catarrhalis; assay: Antibacterial activity against beta-lactamase producing Moraxella catarrhalis isolate 3 at 10 ug/disc after overnight incubation by disc diffusion assay in presence of 1 mol equiv of glutathione; type: functional
# [9] = test system: Moraxella catarrhalis; assay: Antibacterial activity against beta-lactamase producing Moraxella catarrhalis isolate 4 at 10 ug/disc after overnight incubation by disc diffusion assay in presence of 1 mol equiv of glutathione; type: functional; conditions: for zone of inhibition at 10 µg/disc: read-out: IZ
# [10] = test system: Moraxella catarrhalis; assay: Antibacterial activity against beta-lactamase producing Moraxella catarrhalis isolate 5 at 10 ug/disc after overnight incubation by disc diffusion assay in presence of 1 mol equiv of glutathione; type: functional; conditions: for zone of inhibition at 10 µg/disc: read-out: IZ
# [11] = test system: Moraxella catarrhalis; assay: Antibacterial activity against beta-lactamase producing Moraxella catarrhalis isolate 6 at 10 ug/disc after overnight incubation by disc diffusion assay in presence of 1 mol equiv of glutathione; type: functional
# [12] = test system: Moraxella catarrhalis; assay: Antibacterial activity against beta-lactamase producing Moraxella catarrhalis isolate 1 after 48 hrs incubation by microdilution broth method; type: functional; conditions: isolate 1, 48 h
# Outline: (§2)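 Broth microdilution followed CLSI guidelines. Compound was dissolved in 95% ethanol, diluted at least 10-fold into Mueller-Hinton broth, then serially two-fold diluted from 500 to 15.6 μg/mL. Actively growing culture was added at 5 × 10^5 cells/mL. Plates ran 48 h at 37 °C, scored for visible growth at 24 and 48 h. MIC was the lowest concentration without growth. For MBC, 10 μL from each clear well was plated on MH agar. Controls were ethanol and penicillin. Triplicate.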
# [13] = test system: Moraxella catarrhalis; assay: Antibacterial activity against beta-lactamase producing Moraxella catarrhalis isolate 2 after 48 hrs incubation by microdilution broth method; type: functional; conditions: isolate 2, 48 h; outline: as §2
# [14] = test system: Moraxella catarrhalis; assay: Antibacterial activity against beta-lactamase producing Moraxella catarrhalis isolate 3 after 48 hrs incubation by microdilution broth method; type: functional; conditions: isolate 3, 48 h; outline: as §2
# [15] = test system: Moraxella catarrhalis; assay: Antibacterial activity against beta-lactamase producing Moraxella catarrhalis isolate 4 after 48 hrs incubation by microdilution broth method; type: functional; conditions: isolate 4, 48 h; outline: as §2
# [16] = test system: Moraxella catarrhalis; assay: Antibacterial activity against beta-lactamase producing Moraxella catarrhalis isolate 5 after 48 hrs incubation by microdilution broth method; type: functional; conditions: isolate 5, 48 h; outline: as §2
# [17] = test system: Moraxella catarrhalis; assay: Antibacterial activity against beta-lactamase producing Moraxella catarrhalis isolate 6 after 48 hrs incubation by microdilution broth method; type: functional; conditions: isolate 6, 48 h; outline: as §2
# [18] = test system: Mycobacterium tuberculosis; assay: Antimycobacterial activity against wild type Mycobacterium tuberculosis H37Rv by Alamar blue assay; type: functional
# [19] = test system: Escherichia coli; assay: Antibacterial activity against non-beta-lactamase producing Escherichia coli ATCC 25922 at 10 ug/disc after overnight incubation by disc diffusion assay; type: functional, organism-based; outline: as §1
# [20] = test system: Pseudomonas aeruginosa; assay: Antibacterial activity against non-beta-lactamase producing Pseudomonas aeruginosa ATCC 27853 at 10 ug/disc after overnight incubation by disc diffusion assay; type: functional, organism-based; outline: as §1
# [21] = test system: Staphylococcus aureus; assay: Antibacterial activity against non-beta-lactamase producing Staphylococcus aureus ATCC 25923 at 10 ug/disc after overnight incubation by disc diffusion assay; type: functional, organism-based; outline: as §1
# [22] = test system: Enterococcus faecalis; assay: Antibacterial activity against non-beta-lactamase producing Enterococcus faecalis ATCC 29212 at 10 ug/disc after overnight incubation by disc diffusion assay; type: functional, organism-based; outline: as §1
# [23] = test system: Escherichia coli; assay: Antibacterial activity against non-beta-lactamase producing Escherichia coli ATCC 25922 after 48 hrs by microdilution broth method; type: functional, organism-based; outline: as §2
# [24] = test system: Pseudomonas aeruginosa; assay: Antibacterial activity against non-beta-lactamase producing Pseudomonas aeruginosa ATCC 27853 after 48 hrs by microdilution broth method; type: functional, organism-based; outline: as §2
# [25] = test system: Staphylococcus aureus; assay: Antibacterial activity against non-beta-lactamase producing Staphylococcus aureus ATCC 25923 after 48 hrs by microdilution broth method; type: functional, organism-based; outline: as §2
# [26] = test system: Enterococcus faecalis; assay: Antibacterial activity against non-beta-lactamase producing Enterococcus faecalis ATCC 29212 after 48 hrs by microdilution broth method; type: functional, organism-based; outline: as §2
# [27] = test system: Moraxella catarrhalis; assay: Antibacterial activity against beta-lactamase producing Moraxella catarrhalis isolate 6 at 10 ug/disc after overnight incubation by disc diffusion assay; type: functional; outline: as §1
# [28] = test system: Moraxella catarrhalis; assay: Antibacterial activity against beta-lactamase producing Moraxella catarrhalis isolate 2 at 500 ug/ml after overnight incubation by disc diffusion assay; type: functional, organism-based
# [29] = test system: Moraxella catarrhalis; assay: Antibacterial activity against beta-lactamase producing Moraxella catarrhalis isolate 3 at 500 ug/ml after overnight incubation by disc diffusion assay; type: functional, organism-based
# [30] = test system: Moraxella catarrhalis; assay: Antibacterial activity against beta-lactamase producing Moraxella catarrhalis isolate 4 at 500 ug/ml after overnight incubation by disc diffusion assay; type: functional, organism-based
# [31] = test system: Moraxella catarrhalis; assay: Antibacterial activity against beta-lactamase producing Moraxella catarrhalis isolate 5 at 500 ug/ml after overnight incubation by disc diffusion assay; type: functional, organism-based
# [32] = test system: Moraxella catarrhalis; assay: Antibacterial activity against beta-lactamase producing Moraxella catarrhalis isolate 6 at 500 ug/ml after overnight incubation by disc diffusion assay; type: functional, organism-based
# [33] = test system: Mycobacterium tuberculosis; assay: Antimycobacterial activity against wild type Mycobacterium tuberculosis H37Rv at 200 ug/ml by Alamar blue assay; type: functional, organism-based
SMILES,inhibition zone (IZ) [1],zone of inhibition at 10 µg/disc [2] [mm],inhibition zone (IZ) [3],zone of inhibition at 10 µg/disc [4] [mm],zone of inhibition at 10 µg/disc [5] [mm],zone of inhibition at 10 µg/disc [6] [mm],zone of inhibition at 10 µg/disc [7] [mm],inhibition zone (IZ) [8],zone of inhibition at 10 µg/disc [9] [mm],zone of inhibition at 10 µg/disc [10] [mm],inhibition zone (IZ) [11],MBC [12] [µg/mL],Activity [19],Activity [20],Activity [21],Activity [22],Activity [23],Activity [24],Activity [25],Activity [26],further results
O=C1CC(Sc2ccc(S)cc2)N1 (racemic),inactive,8,inactive,7,8,7,7,inactive,7,7,inactive,250,inactive,inactive,inactive,inactive,inactive,inactive,inactive,inactive,MBC [13]: 125 µg/mL; MBC [14]: 125 µg/mL; MBC [15]: 500 µg/mL; MBC [16]: 125 µg/mL; MBC [17]: 125 µg/mL; MBC [18]: 25 µg/mL; inhibition zone (IZ) [27]: inactive
O=C1CC(Sc2ccc(O)cc2)N1S(=O)(=O)O (racemic),–,9,–,8,9,9,7,–,7,8,–,> 500,inactive,inactive,inactive,inactive,inactive,inactive,inactive,inactive,zone of inhibition at 10 µg/disc ([1]; read-out: IZ): 13 mm; zone of inhibition at 10 µg/disc ([3]; read-out: IZ): 7 mm; zone of inhibition at 10 µg/disc ([8]; read-out: IZ): 7 mm; zone of inhibition at 10 µg/disc ([11]; read-out: IZ): 8 mm; MBC [13]: < 15.6 µg/mL; MBC [14]: < 15.6 µg/mL; MBC [15]: < 15.6 µg/mL; MBC [16]: < 15.6 µg/mL; MBC [17]: < 15.6 µg/mL; MBC [18]: > 200 µg/mL; zone of inhibition at 10 µg/disc ([27]; read-out: IZ): 8 mm
Nc1ccc(SC2CC(=O)N2S(=O)(=O)O)cc1 (racemic),inactive,–,inactive,8,–,–,–,inactive,8,–,inactive,–,inactive,inactive,inactive,inactive,inactive,inactive,inactive,inactive,inhibition zone (IZ) [2]: inactive; inhibition zone (IZ) [5]: inactive; inhibition zone (IZ) [6]: inactive; inhibition zone (IZ) [7]: inactive; inhibition zone (IZ) [10]: inactive; antibacterial activity (active/not active) [28]: Active; antibacterial activity (active/not active) [29]: Active; antibacterial activity (active/not active) [30]: Active; antibacterial activity (active/not active) [31]: Active; antibacterial activity (active/not active) [32]: Active; antimycobacterial activity (active/not active) [33]: Active; inhibition zone (IZ) [27]: inactive
CCC(CC)(CO)SC1CC(=O)N1 (stereo not drawn),–,–,–,–,–,–,–,inactive,–,–,–,–,inactive,inactive,inactive,inactive,inactive,inactive,inactive,inactive,inhibition zone (IZ) [6]: inactive; inhibition zone (IZ) [7]: inactive; inhibition zone (IZ) [9]: inactive; inhibition zone (IZ) [10]: inactive
